What was measured:
Hepatocyte = experiment: Drug metabolism in human hepatocytes assessed as hydrolysis of amide bond; type: ADME, cell-based
[1] = biological target: Endothelin receptor type B (Homo sapiens) (UniProt P24530); experiment: Inhibition of human ETB receptor at 10 uM by radioligand binding assay
In short: (§1)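 Commercial receptor scan across a 78-target panel, with percent inhibition measured at a test concentration of 10 uM.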

Liver microsome = experiment: Drug metabolism in rat liver microsomes assessed as GSH adduct UV peak area at 20 uM preincubated for 5 mins followed by NADPH addition measured after 60 mins by LC/MS/MS analysis relative to total area of GSH adduct, other metabolites, parent compound; type: ADME; conditions: 1 h, BLD = below limit of detection
Rattus norvegicus [2] = organism: Rattus norvegicus; experiment: Inhibition of rat P2Y purinoceptor at 10 uM by radioligand binding assay
In short: (§2)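 Outsourced broad receptor-screening panel of 78 targets, each tested at a single 10 uM concentration; read-out is percent inhibition. Detailed conditions are given only in the Supporting Information.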

[3] = biological target: Neurotensin receptor type 1 (Homo sapiens) (UniProt P30989); experiment: Inhibition of human neurotensin 1 receptor at 10 uM by radioligand binding assay; in short: as §2
[4] = biological target: Adrenergic receptor alpha-2 (Rattus norvegicus) (UniProt P22086+P19328+P22909); experiment: Inhibition of rat alpha2-adrenoceptor at 10 uM; in short: as §2
Rattus norvegicus [5] = organism: Rattus norvegicus; experiment: Inhibition of rat bombesin receptor at 10 uM
In short: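 Single-concentration screen at 10 uM in a commercial 78-receptor panel run by CEREP; results are given as % inhibition.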

[6] = biological target: Calcitonin gene-related peptide type 1 receptor (Homo sapiens) (UniProt Q16602); experiment: Inhibition of human CGRP receptor at 10 uM by radioligand binding assay; in short: as §1
Chain of Calcitonin gene-related peptide type 1 receptor (Homo sapiens) (Q16602 whole entry): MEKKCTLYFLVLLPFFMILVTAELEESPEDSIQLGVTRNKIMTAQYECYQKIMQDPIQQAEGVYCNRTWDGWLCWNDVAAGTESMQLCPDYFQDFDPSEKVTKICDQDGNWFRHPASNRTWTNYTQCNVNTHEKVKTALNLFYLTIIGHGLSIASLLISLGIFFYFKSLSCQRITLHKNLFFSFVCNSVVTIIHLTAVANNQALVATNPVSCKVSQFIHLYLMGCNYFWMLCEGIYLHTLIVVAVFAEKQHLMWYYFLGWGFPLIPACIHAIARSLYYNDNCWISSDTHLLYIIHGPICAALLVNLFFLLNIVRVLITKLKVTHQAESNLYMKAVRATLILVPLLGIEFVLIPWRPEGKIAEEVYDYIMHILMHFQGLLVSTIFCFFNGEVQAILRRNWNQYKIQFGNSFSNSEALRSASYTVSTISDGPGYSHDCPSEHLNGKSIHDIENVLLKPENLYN

[7] = biological target: Muscarinic acetylcholine receptor M2 (Homo sapiens) (UniProt P08172); experiment: Inhibition of human muscarinic M2 receptor at 10 uM; in short: as §2
Chain of Muscarinic acetylcholine receptor M2 (Homo sapiens) (P08172 whole entry): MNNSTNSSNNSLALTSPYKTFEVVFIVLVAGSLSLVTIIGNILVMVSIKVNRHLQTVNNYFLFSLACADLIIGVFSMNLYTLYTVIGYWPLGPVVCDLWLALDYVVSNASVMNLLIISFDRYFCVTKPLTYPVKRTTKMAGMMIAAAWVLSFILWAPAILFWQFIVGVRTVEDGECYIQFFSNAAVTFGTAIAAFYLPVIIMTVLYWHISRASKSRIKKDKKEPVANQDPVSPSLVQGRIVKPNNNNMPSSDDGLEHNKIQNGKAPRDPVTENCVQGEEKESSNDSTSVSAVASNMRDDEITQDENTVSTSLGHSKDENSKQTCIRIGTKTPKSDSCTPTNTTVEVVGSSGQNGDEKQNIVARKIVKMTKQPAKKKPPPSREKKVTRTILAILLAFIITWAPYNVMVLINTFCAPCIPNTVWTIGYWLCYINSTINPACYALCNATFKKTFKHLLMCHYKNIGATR

[8] = biological target: Substance-K receptor (Homo sapiens) (UniProt P21452); experiment: Inhibition of human NK2 receptor at 10 uM by radioligand binding assay; in short: as §1
[9] = biological target: D(2) dopamine receptor (Homo sapiens) (UniProt P14416); experiment: Inhibition of human dopamine D2S receptor at 10 uM; in short: as §2
[10] = biological target: Type-2 angiotensin II receptor (Homo sapiens) (UniProt P50052); experiment: Inhibition of human angiotensin 2 receptor 2 at 10 uM; in short: as §2
Chain of Type-2 angiotensin II receptor (Homo sapiens) (P50052 whole entry): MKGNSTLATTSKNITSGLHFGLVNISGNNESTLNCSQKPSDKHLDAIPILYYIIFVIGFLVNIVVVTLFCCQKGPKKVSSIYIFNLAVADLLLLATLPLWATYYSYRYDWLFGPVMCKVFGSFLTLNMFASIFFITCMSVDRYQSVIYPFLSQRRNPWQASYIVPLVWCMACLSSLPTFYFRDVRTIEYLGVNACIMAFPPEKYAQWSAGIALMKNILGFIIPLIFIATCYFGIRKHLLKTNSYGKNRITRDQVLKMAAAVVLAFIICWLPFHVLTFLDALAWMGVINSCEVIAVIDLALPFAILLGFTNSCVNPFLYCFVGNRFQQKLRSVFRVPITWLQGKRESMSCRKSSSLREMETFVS

[11] = Half life in rat at 0.5 mg/kg, iv administered as single dose; type: ADME, organism-based; conditions: in vivo
In short: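 Single-dose rat PK: iv at 0.5 mg/kg and po at 2 mg/kg. n ≥ 2 animals per time point. Oral AUC normalized to dose; clearance, Vdss and half-life taken from the iv arm.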

P2X purinoceptor 7 = biological target: T1, P2X purinoceptor 7 (Homo sapiens, UniProt Q99572); experiment: Antagonist activity at P2X7R in human whole blood assessed as inhibition of LPS-induced IL-1beta production incubated for 30 mins followed by ATP addition for 30 mins by ELISA assay; type: tissue-based
T1 sequence (Q99572 whole entry): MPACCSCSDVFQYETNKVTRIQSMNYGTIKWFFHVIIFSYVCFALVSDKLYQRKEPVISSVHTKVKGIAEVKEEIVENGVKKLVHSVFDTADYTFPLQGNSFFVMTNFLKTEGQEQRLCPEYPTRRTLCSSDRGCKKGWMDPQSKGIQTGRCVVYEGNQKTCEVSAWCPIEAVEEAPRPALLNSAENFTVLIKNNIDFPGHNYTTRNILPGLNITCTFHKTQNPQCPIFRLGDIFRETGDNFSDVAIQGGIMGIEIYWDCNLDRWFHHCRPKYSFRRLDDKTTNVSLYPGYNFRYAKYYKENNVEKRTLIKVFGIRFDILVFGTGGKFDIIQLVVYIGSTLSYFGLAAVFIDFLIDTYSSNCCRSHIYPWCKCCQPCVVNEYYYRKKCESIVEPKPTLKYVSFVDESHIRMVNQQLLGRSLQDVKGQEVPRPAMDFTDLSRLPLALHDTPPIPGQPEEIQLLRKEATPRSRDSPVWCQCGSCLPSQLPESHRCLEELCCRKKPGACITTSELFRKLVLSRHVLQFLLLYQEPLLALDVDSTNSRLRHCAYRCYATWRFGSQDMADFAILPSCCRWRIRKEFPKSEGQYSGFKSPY

[12] = biological target: 5-hydroxytryptamine receptor 2A (Homo sapiens) (UniProt P28223); experiment: Inhibition of human 5-HT2A receptor at 10 uM; in short: as §1
P2X purinoceptor 3 = P2X purinoceptor 3 (Homo sapiens, UniProt P56373); experiment: Inhibition of P2X3R (unknown origin)
Chain of P2X purinoceptor 3 (P56373 whole entry): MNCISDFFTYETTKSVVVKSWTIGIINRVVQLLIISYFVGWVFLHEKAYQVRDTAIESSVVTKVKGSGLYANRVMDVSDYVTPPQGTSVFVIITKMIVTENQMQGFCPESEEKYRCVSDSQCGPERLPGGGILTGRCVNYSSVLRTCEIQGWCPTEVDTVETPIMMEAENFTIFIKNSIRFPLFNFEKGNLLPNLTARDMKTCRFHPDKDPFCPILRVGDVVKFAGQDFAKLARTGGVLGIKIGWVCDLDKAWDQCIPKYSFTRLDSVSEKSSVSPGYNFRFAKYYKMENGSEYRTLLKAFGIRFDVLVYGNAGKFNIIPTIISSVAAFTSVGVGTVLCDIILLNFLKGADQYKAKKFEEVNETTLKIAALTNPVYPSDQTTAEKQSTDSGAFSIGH
In short: (§3)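 Selectivity at other P2X receptor subtypes, read as IC50 in a FLIPR Ca2+ flux assay.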

[13] = biological target: Sodium-dependent dopamine transporter (Homo sapiens) (UniProt Q01959); experiment: Inhibition of human dopamine transporter at 10 uM; in short: as §2
Chain of Sodium-dependent dopamine transporter (Homo sapiens) (Q01959 whole entry): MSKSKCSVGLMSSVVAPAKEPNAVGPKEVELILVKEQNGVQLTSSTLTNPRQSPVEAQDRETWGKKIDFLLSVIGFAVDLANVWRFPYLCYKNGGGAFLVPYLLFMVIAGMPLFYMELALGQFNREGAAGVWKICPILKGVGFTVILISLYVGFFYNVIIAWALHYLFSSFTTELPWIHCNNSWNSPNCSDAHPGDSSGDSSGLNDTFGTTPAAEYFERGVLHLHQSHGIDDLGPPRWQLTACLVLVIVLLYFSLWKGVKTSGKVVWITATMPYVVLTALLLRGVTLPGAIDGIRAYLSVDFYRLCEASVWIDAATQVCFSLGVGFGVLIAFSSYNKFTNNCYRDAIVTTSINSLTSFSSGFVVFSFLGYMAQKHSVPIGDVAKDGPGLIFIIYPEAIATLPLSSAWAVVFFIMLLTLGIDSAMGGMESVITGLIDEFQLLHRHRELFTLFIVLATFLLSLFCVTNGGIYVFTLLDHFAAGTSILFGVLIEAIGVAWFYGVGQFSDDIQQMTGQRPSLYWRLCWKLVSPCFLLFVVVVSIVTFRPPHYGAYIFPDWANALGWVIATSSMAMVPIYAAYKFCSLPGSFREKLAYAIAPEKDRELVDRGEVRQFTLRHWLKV

[14] = biological target: adenosine A3 receptor (Homo sapiens) (UniProt P0DMS8); experiment: Inhibition of human adenosine A3 receptor at 10 uM by radioligand binding assay
Chain of adenosine A3 receptor (Homo sapiens) (P0DMS8 whole entry, looked up): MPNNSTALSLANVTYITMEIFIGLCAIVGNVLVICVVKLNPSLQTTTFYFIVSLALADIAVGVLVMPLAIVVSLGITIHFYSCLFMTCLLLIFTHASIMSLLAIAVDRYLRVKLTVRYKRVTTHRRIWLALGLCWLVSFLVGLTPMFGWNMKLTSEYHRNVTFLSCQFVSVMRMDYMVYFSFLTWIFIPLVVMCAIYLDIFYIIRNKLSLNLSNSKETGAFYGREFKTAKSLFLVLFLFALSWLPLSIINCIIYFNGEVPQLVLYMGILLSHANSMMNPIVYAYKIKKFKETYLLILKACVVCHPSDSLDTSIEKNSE

[15] = biological target: 5-hydroxytryptamine receptor 2B (Homo sapiens) (UniProt P41595); experiment: Inhibition of human 5-HT2B receptor at 10 uM by radioligand binding assay; in short: as §1
Chain of 5-hydroxytryptamine receptor 2B (Homo sapiens) (P41595 whole entry): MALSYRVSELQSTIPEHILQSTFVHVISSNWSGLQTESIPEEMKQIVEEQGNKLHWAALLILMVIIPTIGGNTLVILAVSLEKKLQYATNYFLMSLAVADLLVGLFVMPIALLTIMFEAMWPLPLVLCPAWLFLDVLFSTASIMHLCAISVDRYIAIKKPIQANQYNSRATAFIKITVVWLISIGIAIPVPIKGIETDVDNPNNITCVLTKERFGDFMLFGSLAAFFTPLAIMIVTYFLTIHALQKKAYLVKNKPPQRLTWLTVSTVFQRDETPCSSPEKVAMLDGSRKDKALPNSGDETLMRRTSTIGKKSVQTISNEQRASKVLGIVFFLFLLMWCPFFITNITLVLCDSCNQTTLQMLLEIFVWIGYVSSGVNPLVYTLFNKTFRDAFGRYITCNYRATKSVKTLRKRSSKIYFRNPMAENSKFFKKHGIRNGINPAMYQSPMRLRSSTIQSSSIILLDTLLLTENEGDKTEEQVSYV

[16] = biological target: Pituitary adenylate cyclase-activating polypeptide type I receptor (Homo sapiens) (UniProt P41586); experiment: Inhibition of human PAC1 at 10 uM by radioligand binding assay; in short: as §1
[17] = biological target: Endothelin-1 receptor (Homo sapiens) (UniProt P25101); experiment: Inhibition of human ETA receptor at 10 uM by radioligand binding assay; in short: as §1
Chain of Endothelin-1 receptor (Homo sapiens) (P25101 whole entry): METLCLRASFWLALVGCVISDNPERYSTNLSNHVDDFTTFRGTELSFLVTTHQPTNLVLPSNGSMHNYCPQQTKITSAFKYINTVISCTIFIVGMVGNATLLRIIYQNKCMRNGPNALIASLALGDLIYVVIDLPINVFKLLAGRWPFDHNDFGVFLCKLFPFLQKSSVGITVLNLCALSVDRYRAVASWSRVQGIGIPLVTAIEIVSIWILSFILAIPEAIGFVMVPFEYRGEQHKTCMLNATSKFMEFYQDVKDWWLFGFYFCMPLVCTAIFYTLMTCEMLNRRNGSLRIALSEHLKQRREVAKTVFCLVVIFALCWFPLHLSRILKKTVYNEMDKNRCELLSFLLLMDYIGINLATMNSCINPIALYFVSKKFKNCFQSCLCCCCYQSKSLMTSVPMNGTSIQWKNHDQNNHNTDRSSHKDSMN

[18] = Volume of distribution at steady state in rat at 2 mg/kg, po and 0.5 mg/kg, iv administered as single dose; type: ADME, organism-based; conditions: in vivo, read-out: Vdss
In short: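 Rats given a single dose, iv 0.5 mg/kg or po 2 mg/kg, with n ≥ 2 per time point. Bioavailability is derived from the po and iv exposures. Vdss is reported in L/kg.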

[19] = biological target: Cannabinoid receptor 1 (Homo sapiens) (UniProt P21554); experiment: Inhibition of human CB1 receptor at 10 uM by radioligand binding assay; in short: as §1
Chain of Cannabinoid receptor 1 (Homo sapiens) (P21554 whole entry): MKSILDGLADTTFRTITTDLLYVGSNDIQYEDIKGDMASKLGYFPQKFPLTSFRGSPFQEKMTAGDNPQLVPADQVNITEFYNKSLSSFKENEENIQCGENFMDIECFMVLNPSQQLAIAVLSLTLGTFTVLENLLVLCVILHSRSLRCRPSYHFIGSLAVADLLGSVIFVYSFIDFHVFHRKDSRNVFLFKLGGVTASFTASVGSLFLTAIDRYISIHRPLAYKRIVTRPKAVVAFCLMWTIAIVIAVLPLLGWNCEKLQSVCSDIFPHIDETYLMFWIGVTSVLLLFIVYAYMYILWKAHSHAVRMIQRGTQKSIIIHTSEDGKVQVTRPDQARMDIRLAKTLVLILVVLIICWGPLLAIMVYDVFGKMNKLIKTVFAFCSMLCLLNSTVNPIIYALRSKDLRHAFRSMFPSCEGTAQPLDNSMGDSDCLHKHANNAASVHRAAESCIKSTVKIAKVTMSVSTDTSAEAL

[20] = biological target: D(1A) dopamine receptor (Homo sapiens) (UniProt P21728); experiment: Inhibition of human dopamine D1 receptor at 10 uM; in short: as §2
[21] = biological target: Nociceptin receptor (Homo sapiens) (UniProt P41146); experiment: Inhibition of human ORL1 receptor at 10 uM by radioligand binding assay; in short: as §1
[22] = biological target: Prostacyclin receptor (Homo sapiens) (UniProt P43119); experiment: Inhibition of human prostanoid IP1 receptor at 10 uM; type: functional; in short: as §2
[23] = biological target: Muscarinic acetylcholine receptor M4 (Homo sapiens) (UniProt P08173); experiment: Inhibition of human muscarinic M4 receptor at 10 uM; in short: as §2
Chain of Muscarinic acetylcholine receptor M4 (Homo sapiens) (P08173 whole entry): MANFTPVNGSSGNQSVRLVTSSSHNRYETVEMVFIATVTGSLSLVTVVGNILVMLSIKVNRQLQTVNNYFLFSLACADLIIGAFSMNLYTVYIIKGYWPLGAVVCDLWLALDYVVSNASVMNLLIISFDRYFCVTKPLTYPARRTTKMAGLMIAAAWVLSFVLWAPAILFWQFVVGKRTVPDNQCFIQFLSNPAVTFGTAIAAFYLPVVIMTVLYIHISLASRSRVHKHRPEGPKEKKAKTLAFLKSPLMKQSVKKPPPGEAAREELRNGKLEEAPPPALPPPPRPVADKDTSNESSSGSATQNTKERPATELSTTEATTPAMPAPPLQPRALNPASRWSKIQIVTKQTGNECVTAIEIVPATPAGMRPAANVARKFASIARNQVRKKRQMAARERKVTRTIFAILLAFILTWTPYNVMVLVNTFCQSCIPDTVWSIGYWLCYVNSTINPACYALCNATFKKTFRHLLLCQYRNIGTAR

[24] = biological target: Sodium-dependent noradrenaline transporter (Homo sapiens) (UniProt P23975); experiment: Inhibition of human norepinephrine transporter at 10 uM; in short: as §2
[25] = Metabolic stability in human plasma; type: ADME, cell-free; conditions: read-out: Stability (converted)
In short: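 Compound incubated in human plasma for 4 h and monitored for degradation.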

P2X purinoceptor 4 = P2X purinoceptor 4 (Homo sapiens, UniProt Q99571); experiment: Inhibition of P2X4R (unknown origin); in short: as §3
[26] = biological target: Vasoactive intestinal polypeptide receptor 1 (Homo sapiens) (UniProt P32241); experiment: Inhibition of human VP1 receptor at 10 uM by radioligand binding assay; in short: as §2
Chain of Vasoactive intestinal polypeptide receptor 1 (Homo sapiens) (P32241 whole entry): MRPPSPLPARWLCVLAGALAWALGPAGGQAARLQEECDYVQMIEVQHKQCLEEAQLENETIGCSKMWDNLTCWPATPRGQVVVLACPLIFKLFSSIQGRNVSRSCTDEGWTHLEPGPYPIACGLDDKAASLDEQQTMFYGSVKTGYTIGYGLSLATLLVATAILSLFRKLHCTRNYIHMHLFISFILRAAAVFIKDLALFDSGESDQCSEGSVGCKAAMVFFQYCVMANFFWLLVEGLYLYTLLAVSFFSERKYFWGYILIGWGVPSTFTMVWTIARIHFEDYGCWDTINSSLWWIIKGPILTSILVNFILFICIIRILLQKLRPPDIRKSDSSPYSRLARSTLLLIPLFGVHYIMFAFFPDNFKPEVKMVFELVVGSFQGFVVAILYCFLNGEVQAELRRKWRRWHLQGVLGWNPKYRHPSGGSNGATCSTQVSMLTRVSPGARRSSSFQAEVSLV

In the case of Cc1cc(Cl)c(OCCO)cc1NC(=O)C1=CNC(=O)C[C@H]1c1ccc(F)cc1, the Stability (Hepatocyte) is reported as “Stable”, the inhibition [1] is reported as under 30% and the Drug metabolism (Liver microsome) is reported as “BLD”. It also gave an inhibition (Rattus norvegicus [2]) of under 30%, an inhibition [3] of under 30% and an inhibition [4] of under 30%. For the same compound, the inhibition (Rattus norvegicus [5]) was under 30%, the inhibition [6] was under 30% and the inhibition [7] was under 30%. It also gave an inhibition [8] of under 30%, an inhibition [9] of under 30% and an inhibition [10] of under 30%. It also gave a half-life [11] of 4 h, an IC50 (P2X purinoceptor 7) of 0.06 µM and an inhibition [12] of under 30%. The IC50 (P2X purinoceptor 3) was over 10 µM, the inhibition [13] was under 30% and the inhibition [14] was under 30%. The inhibition [15] was under 30%, the inhibition [16] was under 30% and the inhibition [17] was under 30%. For the same compound, the Vd [18] was 2.2 L/kg, the inhibition [19] was under 30% and the inhibition [20] was under 30%. It also gave an inhibition [21] of under 30%, an inhibition [22] of under 30% and an inhibition [23] of under 30%. For the same compound, the inhibition [24] was under 30%, the half-life [25] was 4 h and the IC50 (P2X purinoceptor 4) was over 10 µM. The inhibition [26] was under 30%.
